What is called inhibition is how much of the control response was suppressed. High values mean strong suppression, low ones little suppression. The IC50 is the point on the concentration scale where inhibition reaches its midpoint. A low value points to greater potency.

The target of one test is Tubulin (Homo sapiens) (UniProt P68371+Q9H4B7+P0DPH7+P68366+Q13509+Q71U36+P04350+Q3ZCM7+P07437+P68363+Q9BQE3+Q6PEY2+Q13885+Q9BVA1+Q9BUF5). The test can be described thus: Inhibition of tubulin polymerization (unknown origin) at 5 uM. The test is classed as protein-complex assay. Put shortly:
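Tubulin came from fresh animal brain (species not given), homogenized in cold MES buffer and purified through repeated cold (4 °C) and warm 105,000 g centrifugation cycles, then diluted to 2 mg/mL in MES. Cold tubulin was mixed with ATPNa2 (40 mmol/L stock) and compound. Polymerization was followed as OD350 every 3 min at 37 °C for 30 min.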

A further test has as its system MCF7. The test can be described thus: Cytotoxicity against human MCF7 cells after 72 hrs. The test is classed as functional, cell-based. To be noted: MCF7, 72 h.
Test [1] is described as follows: Cytotoxicity against human MCF7/ADR cells after 72 hrs. The test is classed as functional, cell-based. To be noted: NCI/ADR-RES.

On to `C/C1=C/C[C@@H](/C(C)=C/c2csc(C)n2)OC(=O)C[C@H](O)C(C)(C)C(=O)[C@H](C)[C@@H](O)[C@@H](C)[C@@H](C)CC1`, for which the inhibition against Tubulin (Homo sapiens) was found to be 8.5%. In the test on MCF7, the IC50 came out at 35.4 µM.

For the molecule `C/C1=C\C[C@@H](/C(C)=C/c2csc(C)n2)OC(=O)C[C@H](O)C(C)(C)C(=O)[C@H](C)[C@@H](O)[C@@H](C)[C@@H](C)CC1`, the figures for the half-inhibitory concentration (IC50) (in test [1]; in the test with MCF7) were above 100 µM and 93.4 µM, respectively.

Regarding `C/C1=C/C[C@@H](/C(C)=C/c2csc(C)n2)OC(=O)C[C@H](O)C(C)(C)C(=O)[C@H](C)[C@@H](O)[C@@H](C)[C@H](C)CC1`, the inhibition against Tubulin (Homo sapiens) stood at 15.7%. Besides, the IC50 in test [1] came to 0.51 µM; in the test with MCF7, 0.99 µM.

With `C/C1=C\C[C@@H](/C(C)=C/c2csc(C)n2)OC(=O)C[C@H](O)C(C)(C)C(=O)[C@H](C)[C@@H](O)[C@@H](C)[C@H](C)CC1`, the IC50 in test [1] turned out to be 7.3 µM; in the test with MCF7 it was 7.7 µM.

Molecule `C/C1=C/C[C@@H](/C(C)=C/c2csc(C)n2)OC(=O)C[C@H](O)C(C)(C)C(=O)[C@H](C)[C@@H](O)[C@@H](C)CCC1` [EPOTHILONE D] displayed an inhibition against Tubulin (Homo sapiens) of 43.3%. Further, the IC50 in test [1] was 0.01 µM; in the test with MCF7, 0.014 µM.

The record behind these values is ChEMBL document CHEMBL2424592, “Epothilone D and its 9-Methyl analogues: combinatorial syntheses, conformation, and biological activities” (Eur J Med Chem, 2013).
